# According to PubChem BioAssay:
# Unmarked numbers belong to inactive results. Inconclusive results are not listed. Active and inactive are the calls of the source.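 Rule for the calls, unless noted: active = viability increase at or above a cutoff of the median across tested compounds plus 3 SD (cut at about 8.5% in these data, passing the limit was not always enough); inconclusive = some gains above the cutoff, reason not given; inactive = the rest.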
# What was measured:
# [1] = S. cerevisiae growth inhibition in permissive medium (OD615), pilot counter-assay for S. cerevisiae lifespan shortening project, permissive growth control (AID 705;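 active = growth inhibition above 25% in both replicates, a cutoff set 3 SD above the mean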); details: OD615, 24 h, at 10 µM, active compounds read high
# In short: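 Material: engineered DeaD yeast; compound dosing: one dose 10 µM, DMSO 0.25% final; measure: yeast growth inhibition indicated by reduced 24 h OD615; detection: OD615 turbidity read; incubation: cells pre-grown 4 h, then 24 h compound exposure, 30 °C humidified; medium: permissive synthetic complete medium with raffinose and galactose carbon sources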
# [2] = S. cerevisiae growth inhibition in restrictive medium, OD615, pilot screen, restrictive growth control, yeast lifespan reduction project (AID 706;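 active = growth inhibition above a set limit, 3 SD over mean compound inhibition, in both replicates, cut at about 43% in these data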;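 note: modified DeaD lifespan yeast strain shifted to restrictive glucose medium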); details: OD615, 48 h, at 10 µM, active compounds read high
# In short: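 material = engineered S. cerevisiae DeaD strain | medium = glucose-based CSMM-D restrictive medium | times = 4 h pre-incubation, 48 h exposure at 30 °C | technique = OD615 absorbance reading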
# [3] = doxorubicin toxicity protection in MRP-1 cells – H69AR cells, CellTiter-Glo, duplicate, MRP-1 activator project, pilot screen (AID 807); details: H69AR viability with doxorubicin, CellTiter-Glo luminescence; at 10 µM; active compounds read high;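 note: compound pretreatment 18-22 h then 72 h combined with doxorubicin; 0% = doxorubicin alone and 100% = vehicle without doxorubicin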
# [4] = viability of HCT116 without oncogenic beta-catenin – human colon tumor cells, pilot screen (AID 823;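 active = cell viability at or below a set limit in both duplicate runs, the limit being the all-compound median minus 4 SD, cut at about 23% in these data, passing the limit was not always enough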;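 note: 0% = wells killed by 20 µM Hyamine and 100% = untreated DMSO cell wells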); details: HCT116 beta-catenin knockout viability, CellTiter-Glo, 60 h; at 10 µM; active compounds read low
# [5] = viability of PTEN-null HCT116 cells – cell-based, HCT116 clonal line, CellTiter-Glo, pilot screen (AID 824;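 active = viability at or below 27.92% in each of two runs, the all-compound median minus 4 SD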;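 note: 0% = 20 µM Hyamine control and 100% = vehicle cell control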); details: HCT116 PTEN-deleted viability, 60 h, at 10 µM, active compounds read low
# [6] = RAM pathway blockade in budding yeast – dse1pr::URA3 reporter, 5-FOA selection, pilot screen (AID 869;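 active = inhibition over a set limit, the all-compound mean plus 3 SD, in both replicate runs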;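 note: 0% = DMSO wells with no growth and 100% = 10 µM 1-NA-PP1 with full growth; RAM network block rescues cells from 5-FOA so hits raise OD615 growth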); details: S. cerevisiae dse1pr::URA3 5-FOA growth, OD615, 2 d; at 10 µM; active compounds read high; strain carries analog-sensitive mutant Cbk1 kinase
# [7] = RAM signaling pathway blockade in yeast – S. cerevisiae, Pdr1DBD-CYC8 efflux-inhibited sensitized strain, primary screen (AID 1298;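 active = RAM network inhibition above 8.4% in each of two replicates, 3 SD over the compound average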;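 note: 0% = DMSO untreated cells without growth and 100% = 10 µM 1-NA-PP1 full growth; higher means more yeast growth rescued from 5-FOA killing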); details: S. cerevisiae cbk1-as DSE1-URA3 strain, 5-FOA growth OD615, 2 d; at 50 µM; active compounds read high
Structure (SMILES),growth inhibition [1] [%],growth inhibition [2] [%],viability increase [3] [%],viability [4],viability [5],inhibition [6] [%],RAM network inhibition [7] [%]
Cc1ccc2oc(Nc3nc(C)cc(C)n3)nc2c1,-6.34,13.1,0.49,102%,94.8%,1.01,0.61
CCC(Sc1nc(C)cc(=O)[nH]1)C(=O)Nc1sc2c(c1C#N)CCCC2 (configuration not stated),-14,-12.3,-3.49,92.9%,91.4%,2.01,6.25
O=C(Nc1nc(-c2ccc3c(c2)OCO3)cs1)C1COc2ccccc2O1 (configuration not stated),0.51,3.12,1.56,99.8%,88.9%,2.81,4.11
O=C1CCc2cc(S(=O)(=O)NC(Cc3ccccc3)C(=O)NC3CCCC3)ccc2N1 (configuration not stated),-11.3,-9.16,-0.35,96.8%,98.8%,1.86,0.41
Cc1cc(-c2nnco2)c(C)n1-c1ccc(F)cc1,-8.75,-5.7,-2.15,84.2%,85.3%,0.83,4.69
OCCOCCNc1ncnc2nc[nH]c12,-8.26,-0.86,-0.43,106%,101%,1.8,-0.28
Cc1cc(=O)[nH]c(SCc2cc(Cl)ccc2OC(F)F)n1,-4.67,15.1,-1.54,98.2%,92.1%,1.62,5.32
O=C(c1ccc(N2CCCCS2(=O)=O)cc1)N1CCN(c2ccc(N3CCOCC3)nn2)CC1,3.18,14.7,-0.03,105%,106%,0.09,1.25
O=C1c2ccccc2C(Nc2ccc3c(c2)OCCO3)N1Cc1ccccc1 (configuration not stated),-4.61,8.43,-1.12,88.7%,80.9%,0.61,2.3
CCN1C(=O)NC(c2cccnc2)C(C(=O)OC)=C1C (configuration not stated),-17.7,-5.54,-1.3,99.5%,99.9%,0.735,0.25
CCOC(=O)N1CCC(N2C(=O)c3ccccc3C2=O)CC1,-1.78,-3.71,0.37,102%,98.8%,1.98,-0.31
COCCOC(=O)C1=C(C)NC(=O)NC1C1CC=CCC1 (configuration not stated),-6.74,-6.73,0.63,91.5%,101%,1.45,5.08
CCCCC(CC)CNC(=O)CCS(=O)(=O)c1cccc2nsnc12 (configuration not stated),-14.8,-21.5,-2.97,85.7%,91.7%,3.19,4.78
CCN1CCCC1CNC(=O)c1cc2c(-c3ccc(Cl)cc3)nn(C)c2s1 (configuration not stated),-7.45,10.1,-8.33,2.03% (active),2.04% (active),1.31,8.33
Cn1c(NCCO)nc2c(c1=O)C1(CCCCC1)Cc1ccccc1-2,-13.2,-9.4,-2.31,84%,76%,2.31,5
CCS(=O)(=O)N1CCN(c2cccc(C)c2C)CC1,-12.4,-5.41,-1.48,97.5%,89.3%,2.35,4.29
CCOCC(=O)NCc1ccc2c(c1)cc(C)n2C,-13.8,-14,-1.45,103%,97.3%,0.65,0.21
COCCCNC(=O)COc1cc(C)c(Cl)c(C)c1,-3.79,-2.48,-1.76,95.5%,96.3%,-0.185,1.45

Structure (SMILES),growth inhibition [1] [%],growth inhibition [2] [%],viability increase [3] [%],viability [4],viability [5],inhibition [6] [%],RAM network inhibition [7] [%]
O=C(NC(=O)c1ccccc1)OCC(F)(F)F,-6.06,-1.48,0.71,98.9%,103%,0.34,3.03
CCN1CCN(C(=O)Nc2ccc(Cc3ccc(NC(=O)N4CCN(CC)CC4)cc3)cc2)CC1,-9.89,-9.14,-2.42,78.3%,86.7%,1.72,2.65
O=C(Nc1nnc(-c2cccs2)o1)c1cccc(C(F)(F)F)c1,-14.9,7.83,-0.12,15.5% (active),19.5% (active),1.56,3.02
Cc1cc(=O)[nH]c(Cc2ccc(OC(C)C)cc2)n1,-6.43,-15.4,-1.17,98.4%,93.2%,1.98,5.82
CCOC(=O)c1cccc(NC(=O)C2CCCN2S(=O)(=O)c2cccc3cccnc23)c1 (configuration not stated),-9.1,-2.39,-3.02,92%,89.8%,1.41,-1.53
O=C1C(Cl)=C(N2CCOCC2)C(=O)N1c1ccccc1Cl,-8.11,-4.76,-2.16,99.2%,103%,0.045,4.96
CCCC12CN3CC(CCC)(CN(C1)C3C(O)C(O)C(O)CO)C2=O (configuration not stated),4.31,7.78,0.62,99.7%,100%,1.27,3.47
COc1ccc(-c2nc(-c3ccc(NC(=O)c4ccncc4)cc3)no2)cc1OC,-3.46,9.41,0.06,42.6%,50.8%,2.85,2.92
CC1CCN(C(=O)C(Cc2ccccc2)NS(=O)(=O)c2ccc3c(c2)oc(=O)n3C)CC1 (configuration not stated),-12.5,-17.6,-1.4,104%,94.1%,1.85,8.04
Cc1nnc(SCCC(C)C)[nH]c1=O,-1.1,0.225,-2.93,101%,99.7%,0.745,3.25
CCn1c(N)nc2c1c(=O)n(C)c(=O)n2C,4.48,-1.29,-1.39,108%,98.9%,0.32,2.67
CCOC(=O)N1CCN(CC(=O)c2ccc3c(c2)CCN3C(C)=O)CC1,0.355,-1.94,-1.31,100%,96.6%,2.14,6.23
O=C(OCCNc1ncc(C(F)(F)F)cc1Cl)c1ccc(S(=O)(=O)N2CCOCC2)cc1,-5,-18.4,-2.03,88.8%,97.9%,1.17,9.46
Cc1cc(-n2nc(C)cc2C)nc(NS(=O)(=O)c2ccccc2)n1,-11.4,-20.8,-2.09,94.8%,94.3%,2.98,4.2
CCN1CCN(c2ncnc3c2sc(=S)n3-c2ccccc2)CC1,8.5,11.5,-3.4,85.4%,84.9%,1.73,-0.06
CCOc1ccc(N(CC(=O)N2CCN(c3ccccc3)CC2)S(=O)(=O)c2c(C)noc2C)cc1,1.67,-1.08,-5.76,76.4%,67.7%,1.49,1.85
COc1ccc(OCCSc2nnc(-c3ccccc3)n2N)cc1,-2.49,-12.7,0.25,89.8%,92.5%,1.27,5.07
CC1C(c2ccccc2)=[N+]([O-])C2(CCCC2)N1O (configuration not stated),-2.46,-6.78,-3.01,97%,96.6%,1.53,1.41
